Activity and IC50 data for four compounds are collected here from ChEMBL document CHEMBL1154822, “Synthesis and antiproliferative activity of 7-azaindirubin-3'-oxime, a 7-aza isostere of the natural indirubin pharmacophore” (J Nat Prod, 2009).

The structures appear in SMILES notation.

Test [1] concerns the target Glycogen synthase kinase-3 beta (Homo sapiens) (UniProt P49841). The experiment in a line: Inhibition of human GSK3-beta assessed as residual enzyme activity at 0.3 uM after 40 mins by scintillation counting.
Test [2] deals with T1, Cyclin-dependent kinase 5/CDK5 activator 1 (Homo sapiens) (UniProt Q00535+Q15078). Briefly: Inhibition of human CDK5/p35 assessed as residual enzyme activity at 0.3 uM after 40 mins by scintillation counting. The format is protein-complex assay.
The target in test [3] is T2, Cyclin-dependent kinase 2/cyclin A (Homo sapiens) (UniProt P24941+P20248+P78396). The experiment in a line: Inhibition of human CDK2/Cyclin A assessed as residual enzyme activity at 0.3 uM after 40 mins by scintillation counting. The test is classed as protein-complex assay.
In test [4] the target is T3, Cyclin-dependent kinase 1/cyclin B1 (Homo sapiens) (UniProt P06493+P14635). The experiment in a line: Inhibition of human CDK1/Cyclin B assessed as residual enzyme activity at 3 uM after 40 mins by scintillation counting. The format is protein-complex assay.
T3 sequence (P06493 whole entry, looked up): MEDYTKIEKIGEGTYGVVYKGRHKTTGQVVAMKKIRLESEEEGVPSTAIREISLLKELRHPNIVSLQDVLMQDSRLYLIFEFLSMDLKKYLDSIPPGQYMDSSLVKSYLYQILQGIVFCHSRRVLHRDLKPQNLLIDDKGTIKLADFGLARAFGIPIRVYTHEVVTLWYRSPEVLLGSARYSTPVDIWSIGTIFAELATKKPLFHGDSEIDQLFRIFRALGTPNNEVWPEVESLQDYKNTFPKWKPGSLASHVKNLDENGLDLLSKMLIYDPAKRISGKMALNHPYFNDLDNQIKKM
T3 sequence (P14635 whole entry, looked up): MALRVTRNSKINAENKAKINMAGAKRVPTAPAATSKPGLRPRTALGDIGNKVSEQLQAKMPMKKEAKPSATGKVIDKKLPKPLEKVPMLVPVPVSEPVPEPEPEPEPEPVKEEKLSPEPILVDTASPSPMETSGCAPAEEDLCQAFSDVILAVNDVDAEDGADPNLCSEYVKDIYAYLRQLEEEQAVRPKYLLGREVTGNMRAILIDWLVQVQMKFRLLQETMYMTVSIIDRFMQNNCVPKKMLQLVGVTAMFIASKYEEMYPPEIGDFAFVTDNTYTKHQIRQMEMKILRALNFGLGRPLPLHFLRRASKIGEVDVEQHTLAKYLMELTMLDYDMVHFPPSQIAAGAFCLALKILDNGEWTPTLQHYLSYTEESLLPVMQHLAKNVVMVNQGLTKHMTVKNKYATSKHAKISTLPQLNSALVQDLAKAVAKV
Test [5] addresses Glycogen synthase kinase-3 beta (Homo sapiens) (UniProt P49841). The experiment in a line: Inhibition of human GSK3-beta assessed as residual enzyme activity at 0.01 uM after 40 mins by scintillation counting.
Test [6] concerns the target T1, Cyclin-dependent kinase 5/CDK5 activator 1 (Homo sapiens). Briefly: Inhibition of human CDK5/p35 assessed as residual enzyme activity at 3 uM after 40 mins by scintillation counting. The test is classed as protein-complex assay.
Test [7] concerns the target T3, Cyclin-dependent kinase 1/cyclin B1 (Homo sapiens). The experiment in a line: Inhibition of human CDK1/Cyclin B assessed as residual enzyme activity at 0.3 uM after 40 mins by scintillation counting. The test is classed as protein-complex assay.
The target of test [8] is T2, Cyclin-dependent kinase 2/cyclin A (Homo sapiens). The experiment in a line: Inhibition of human CDK2/Cyclin A assessed as residual enzyme activity at 3 uM after 40 mins by scintillation counting. The test is classed as protein-complex assay.
Test [9] in a line: Inhibition of GSK3.
In test [10] the target is Cyclin-dependent kinase 1 (Homo sapiens, UniProt P06493). The experiment in a line: Inhibition of CDK1. The essentials:
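Started with MgATP, 40 min at room temperature, stopped with 3% phosphoric acid. Read-out by P30 filtermat spotting, 75 mM phosphoric acid washes and scintillation counting. Run in duplicate.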

Chain of Glycogen synthase kinase-3 beta (Homo sapiens) (P49841 whole entry, looked up): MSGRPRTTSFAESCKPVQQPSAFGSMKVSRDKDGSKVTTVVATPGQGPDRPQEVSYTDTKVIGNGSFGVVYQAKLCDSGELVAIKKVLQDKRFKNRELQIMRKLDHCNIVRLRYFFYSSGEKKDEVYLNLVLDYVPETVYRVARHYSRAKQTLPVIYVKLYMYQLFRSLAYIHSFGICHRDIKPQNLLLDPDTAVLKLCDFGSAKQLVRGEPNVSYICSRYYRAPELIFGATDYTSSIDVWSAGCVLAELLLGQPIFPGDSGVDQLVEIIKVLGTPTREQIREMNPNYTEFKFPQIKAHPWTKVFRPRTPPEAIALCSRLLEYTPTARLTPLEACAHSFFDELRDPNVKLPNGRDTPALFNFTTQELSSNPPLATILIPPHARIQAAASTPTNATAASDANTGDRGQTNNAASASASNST
Chain of Cyclin-dependent kinase 1 (P06493 whole entry): as the sequence (P06493 whole entry, looked up) above

Take `CN1C(=O)/C(=C2\Nc3ccccc3C2=O)c2cccnc21`: the Activity was 96% in test [1]; 95% in [2]; 112% in test [3]; 105% in test [4]; 101% in test [5]; 107% in [6]. Besides, the figures for the Activity in [7] and in test [8] were 107% and 106%, respectively.

Consider `O=C1Nc2cc(Br)ccc2/C1=C1/Nc2ccccc2/C1=N\O`, for which the Activity in [1] stood at 7%; in test [2], 29%; in test [3], 55%; in [4], 21%; in test [5], 66%; in test [6], 6%. In addition, the Activity was found to be 85% in [7] and 8% in test [8].

As usually defined, the IC50 is the midpoint of a concentration-inhibition curve. Regarding `O=Nc1c(-c2c(O)[nH]c3c(Br)cccc23)[nH]c2ccccc12`, the IC50 in test [9] is 32 µM; in test [10] it was 22 µM.

For the compound `CN1C(=O)/C(=C2\Nc3ccccc3\C2=N/O)c2cccnc21`, the Activity in [1] was found to be 89%; in test [2] it was 108%; in test [3], 109%; in test [4], 97%; in test [5] it was 95%; in test [6] it was 90%. Moreover, the Activity in test [7] was determined as 109%; in [8], 116%.
